From ChEMBL document CHEMBL3351764, “Design, synthesis and biological activity of flavonoid derivatives as selective agonists for neuromedin U 2 receptor” (Bioorg Med Chem, 2014) come the findings set out here.

Molecules are shown by their SMILES. Activity calls are given as the source filed them. The calls are words filed in the database; no cut-off is given here.

Experiment [1] concerns the target D(1A) dopamine receptor (Homo sapiens) (UniProt P21728). Nature of the experiment: Agonist activity at human D1 receptor at 100 uM to 5 mM.
Experiment [2] addresses T1, Adenosine receptor A1 (Homo sapiens) (UniProt P30542).
T1 sequence (whole entry): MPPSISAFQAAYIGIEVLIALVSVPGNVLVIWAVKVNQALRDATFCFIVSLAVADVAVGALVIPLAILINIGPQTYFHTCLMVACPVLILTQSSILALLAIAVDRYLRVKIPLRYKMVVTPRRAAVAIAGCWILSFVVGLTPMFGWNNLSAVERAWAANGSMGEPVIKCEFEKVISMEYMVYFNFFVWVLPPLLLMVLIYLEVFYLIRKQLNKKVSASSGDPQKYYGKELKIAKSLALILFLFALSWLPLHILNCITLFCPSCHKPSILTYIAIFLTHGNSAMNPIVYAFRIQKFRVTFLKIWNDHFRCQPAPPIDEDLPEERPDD
Nature of the experiment: Agonist activity at human A1 receptor at 100 uM to 5 mM.

Experiment [3] has as its target Melanocortin receptor 4 (Homo sapiens) (UniProt P32245). Kind of experiment: Agonist activity at human MC4 receptor at 100 uM to 5 mM.
For experiment [4], the target named is T2, C5a anaphylatoxin chemotactic receptor 1 (Homo sapiens) (UniProt P21730).
T2 sequence (whole entry): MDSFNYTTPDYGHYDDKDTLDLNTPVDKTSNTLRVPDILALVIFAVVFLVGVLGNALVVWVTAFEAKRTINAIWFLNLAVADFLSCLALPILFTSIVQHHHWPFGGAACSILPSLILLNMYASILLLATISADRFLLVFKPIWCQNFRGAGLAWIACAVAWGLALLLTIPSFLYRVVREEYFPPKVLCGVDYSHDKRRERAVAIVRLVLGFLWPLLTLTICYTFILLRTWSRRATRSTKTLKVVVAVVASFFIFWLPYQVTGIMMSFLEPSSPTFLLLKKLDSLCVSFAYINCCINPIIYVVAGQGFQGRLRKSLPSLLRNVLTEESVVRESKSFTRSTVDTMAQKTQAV
Kind of experiment: Agonist activity at human C5a receptor at 100 uM to 5 mM.

Experiment [5] concerns the target T3, Parathyroid hormone/parathyroid hormone-related peptide receptor (Homo sapiens) (UniProt Q03431).
T3 sequence (whole entry): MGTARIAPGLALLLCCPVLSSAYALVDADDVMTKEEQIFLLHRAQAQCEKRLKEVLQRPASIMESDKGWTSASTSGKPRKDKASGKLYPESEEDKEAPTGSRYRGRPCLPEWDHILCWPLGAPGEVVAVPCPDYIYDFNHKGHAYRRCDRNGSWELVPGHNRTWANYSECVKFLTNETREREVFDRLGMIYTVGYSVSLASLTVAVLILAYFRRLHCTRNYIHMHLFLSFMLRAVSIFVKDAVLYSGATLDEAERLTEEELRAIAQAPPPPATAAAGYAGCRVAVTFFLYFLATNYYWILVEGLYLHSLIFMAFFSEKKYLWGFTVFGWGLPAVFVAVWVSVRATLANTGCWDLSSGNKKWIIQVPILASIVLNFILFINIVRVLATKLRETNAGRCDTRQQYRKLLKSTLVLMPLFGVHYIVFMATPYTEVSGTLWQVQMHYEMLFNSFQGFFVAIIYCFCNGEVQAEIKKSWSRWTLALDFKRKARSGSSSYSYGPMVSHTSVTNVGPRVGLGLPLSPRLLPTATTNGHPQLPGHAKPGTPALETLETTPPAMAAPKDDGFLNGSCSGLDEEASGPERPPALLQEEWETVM
Kind of experiment: Agonist activity at human PTH receptor at 100 uM to 5 mM.

Experiment [6] addresses Melanocyte-stimulating hormone receptor (Homo sapiens) (UniProt Q01726). Nature of the experiment: Agonist activity at human MC1 receptor at 100 uM to 5 mM.
Experiment [7] addresses T4, Neuromedin-U receptor 1 (Homo sapiens) (UniProt Q9HB89).
T4 sequence (whole entry): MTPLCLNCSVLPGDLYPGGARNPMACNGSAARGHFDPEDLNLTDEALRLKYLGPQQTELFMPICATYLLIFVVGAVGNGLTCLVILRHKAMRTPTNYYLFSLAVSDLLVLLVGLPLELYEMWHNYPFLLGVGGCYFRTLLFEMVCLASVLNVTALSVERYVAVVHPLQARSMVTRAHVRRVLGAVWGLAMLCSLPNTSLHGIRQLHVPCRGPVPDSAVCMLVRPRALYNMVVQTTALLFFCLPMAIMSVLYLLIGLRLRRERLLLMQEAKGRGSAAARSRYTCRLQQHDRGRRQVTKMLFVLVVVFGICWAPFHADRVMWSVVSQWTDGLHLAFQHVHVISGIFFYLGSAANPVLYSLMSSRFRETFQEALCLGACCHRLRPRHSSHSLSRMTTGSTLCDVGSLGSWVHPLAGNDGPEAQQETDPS
Kind of experiment: Agonist activity at human NMU1 receptor at 100 uM to 5 mM.

Experiment [8] addresses Melanocortin receptor 5 (Mus musculus) (UniProt P41149). Kind of experiment: Agonist activity at mouse MC5 receptor at 100 uM to 5 mM.
For experiment [9], the target named is Adrenocorticotropic hormone receptor (Homo sapiens) (UniProt Q01718). Kind of experiment: Agonist activity at human MC2 receptor at 100 uM to 5 mM.
Experiment [10] concerns the target Melanocyte-stimulating hormone receptor (Mus musculus) (UniProt Q01727). Nature of the experiment: Agonist activity at mouse MC1 receptor at 100 uM to 5 mM.
The target of another experiment is Neuromedin-U receptor 2 (Homo sapiens, UniProt Q9GZQ4). Kind of experiment: Agonist activity at human NMU2R transfected in HEK293 cells after 7 hrs by luciferase reporter gene assay. In kind it is cell-based. The method in brief:
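HEK-293 cells were stably co-transfected with a reporter gene construct and human NMU2R cDNA in pcDNA3.1(+), maintained under G418 selection at 37 °C in 5% CO2, then seeded and incubated overnight. Compounds were added at various concentrations for 7 h at 37 °C, followed by Bright-Glo luciferase read-out. Forskolin and NMU served as positive controls. EC50 was fitted by four-parameter logistic regression; means ± SEM of three independent experiments.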
Background: Reporter assays use an easily measured gene product as a stand-in for the process of interest.

For experiment [11], the target named is T5, Muscarinic acetylcholine receptor M1 (Homo sapiens) (UniProt P11229).
T5 sequence (whole entry): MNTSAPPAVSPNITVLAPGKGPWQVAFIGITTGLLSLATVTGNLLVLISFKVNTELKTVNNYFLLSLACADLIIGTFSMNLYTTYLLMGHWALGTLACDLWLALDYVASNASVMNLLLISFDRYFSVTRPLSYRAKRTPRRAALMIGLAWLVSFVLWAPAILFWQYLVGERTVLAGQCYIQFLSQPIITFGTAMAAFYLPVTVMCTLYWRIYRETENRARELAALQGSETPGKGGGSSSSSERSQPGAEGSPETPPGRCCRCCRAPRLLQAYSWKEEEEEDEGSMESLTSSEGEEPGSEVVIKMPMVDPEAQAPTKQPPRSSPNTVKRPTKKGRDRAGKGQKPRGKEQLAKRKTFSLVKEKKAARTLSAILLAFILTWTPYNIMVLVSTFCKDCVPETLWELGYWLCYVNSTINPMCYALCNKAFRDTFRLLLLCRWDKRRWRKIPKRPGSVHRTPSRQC
Nature of the experiment: Agonist activity at human M1 receptor at 100 uM to 5 mM.

Sequence of Adrenocorticotropic hormone receptor (Homo sapiens) (Q01718 whole entry): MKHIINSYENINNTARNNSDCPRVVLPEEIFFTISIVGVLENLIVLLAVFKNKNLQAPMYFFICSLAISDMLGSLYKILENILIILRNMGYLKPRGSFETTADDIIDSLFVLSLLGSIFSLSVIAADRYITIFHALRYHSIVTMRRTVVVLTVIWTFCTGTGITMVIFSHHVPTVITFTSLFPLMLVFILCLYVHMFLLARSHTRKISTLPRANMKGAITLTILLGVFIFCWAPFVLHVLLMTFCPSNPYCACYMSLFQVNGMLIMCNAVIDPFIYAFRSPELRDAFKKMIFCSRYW
Sequence of Melanocyte-stimulating hormone receptor (Homo sapiens) (Q01726 whole entry, looked up): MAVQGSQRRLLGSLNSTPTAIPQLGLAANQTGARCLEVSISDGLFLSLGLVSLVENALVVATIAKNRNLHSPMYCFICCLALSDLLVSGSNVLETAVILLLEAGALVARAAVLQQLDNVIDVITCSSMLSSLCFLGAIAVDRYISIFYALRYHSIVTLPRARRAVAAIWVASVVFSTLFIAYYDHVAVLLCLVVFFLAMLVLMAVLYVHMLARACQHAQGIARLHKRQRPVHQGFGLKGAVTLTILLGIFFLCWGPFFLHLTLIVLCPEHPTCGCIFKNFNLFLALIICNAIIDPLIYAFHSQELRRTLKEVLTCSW
Sequence of D(1A) dopamine receptor (Homo sapiens) (P21728 whole entry): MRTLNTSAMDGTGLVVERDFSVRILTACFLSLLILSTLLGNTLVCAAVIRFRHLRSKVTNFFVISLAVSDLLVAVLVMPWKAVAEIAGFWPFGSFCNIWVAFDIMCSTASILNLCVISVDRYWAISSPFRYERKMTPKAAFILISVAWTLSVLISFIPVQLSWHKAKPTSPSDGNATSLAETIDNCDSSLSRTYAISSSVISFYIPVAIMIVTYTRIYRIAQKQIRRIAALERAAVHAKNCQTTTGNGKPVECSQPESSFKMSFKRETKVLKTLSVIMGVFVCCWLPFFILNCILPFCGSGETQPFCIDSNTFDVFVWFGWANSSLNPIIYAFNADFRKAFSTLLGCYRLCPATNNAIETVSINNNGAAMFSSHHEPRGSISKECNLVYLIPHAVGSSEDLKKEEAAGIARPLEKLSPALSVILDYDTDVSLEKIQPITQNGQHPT
Sequence of Melanocortin receptor 4 (Homo sapiens) (P32245 whole entry): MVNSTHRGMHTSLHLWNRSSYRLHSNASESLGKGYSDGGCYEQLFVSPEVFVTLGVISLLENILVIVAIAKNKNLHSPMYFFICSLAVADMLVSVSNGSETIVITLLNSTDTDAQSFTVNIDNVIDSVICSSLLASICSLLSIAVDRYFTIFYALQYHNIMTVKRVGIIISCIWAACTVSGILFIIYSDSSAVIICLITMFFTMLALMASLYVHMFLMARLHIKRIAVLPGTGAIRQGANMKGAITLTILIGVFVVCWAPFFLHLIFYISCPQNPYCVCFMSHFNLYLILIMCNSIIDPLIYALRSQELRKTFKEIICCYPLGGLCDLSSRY
Sequence of Neuromedin-U receptor 2 (Q9GZQ4 whole entry): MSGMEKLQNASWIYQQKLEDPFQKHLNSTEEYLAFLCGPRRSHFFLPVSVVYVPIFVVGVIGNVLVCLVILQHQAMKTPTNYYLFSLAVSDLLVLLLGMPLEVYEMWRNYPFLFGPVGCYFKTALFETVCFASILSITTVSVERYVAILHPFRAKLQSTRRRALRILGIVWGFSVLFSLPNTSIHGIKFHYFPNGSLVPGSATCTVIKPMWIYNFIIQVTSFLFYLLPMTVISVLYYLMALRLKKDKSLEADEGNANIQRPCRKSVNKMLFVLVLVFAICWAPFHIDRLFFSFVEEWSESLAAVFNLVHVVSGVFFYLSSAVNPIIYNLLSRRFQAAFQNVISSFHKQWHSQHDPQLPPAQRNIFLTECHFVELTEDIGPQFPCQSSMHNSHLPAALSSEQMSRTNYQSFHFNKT
Sequence of Melanocyte-stimulating hormone receptor (Mus musculus) (Q01727 whole entry, looked up): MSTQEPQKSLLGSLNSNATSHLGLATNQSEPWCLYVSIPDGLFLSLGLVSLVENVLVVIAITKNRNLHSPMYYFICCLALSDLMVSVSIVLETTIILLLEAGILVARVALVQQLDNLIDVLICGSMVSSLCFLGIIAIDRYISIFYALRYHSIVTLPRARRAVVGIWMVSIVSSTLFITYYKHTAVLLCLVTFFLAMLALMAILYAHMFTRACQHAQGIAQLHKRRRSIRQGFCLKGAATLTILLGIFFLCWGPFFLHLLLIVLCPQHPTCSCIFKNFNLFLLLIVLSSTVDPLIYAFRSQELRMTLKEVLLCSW
Sequence of Melanocortin receptor 5 (Mus musculus) (P41149 whole entry): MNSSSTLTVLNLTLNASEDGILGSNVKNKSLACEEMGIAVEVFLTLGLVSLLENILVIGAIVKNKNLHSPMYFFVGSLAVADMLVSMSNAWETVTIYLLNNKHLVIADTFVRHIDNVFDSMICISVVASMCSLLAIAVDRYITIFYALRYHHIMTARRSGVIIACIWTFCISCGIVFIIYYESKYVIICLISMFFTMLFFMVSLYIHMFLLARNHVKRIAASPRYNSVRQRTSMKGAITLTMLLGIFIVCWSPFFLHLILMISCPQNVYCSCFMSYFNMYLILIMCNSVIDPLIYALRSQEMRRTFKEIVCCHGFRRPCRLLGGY

Usually EC50 stands for the concentration at which the effect is half-maximal. Regarding `O=c1c(O)c(-c2cccc(Br)c2)oc2ccccc12`, the outcome in experiment [1], in [2], in experiment [3], in [4], in experiment [5] and in [6] was inactive. The result in [7], in [8], in [9], in [10] and in experiment [11] was inactive. Moreover, the concentration giving a half-maximal response (EC50) result on Neuromedin-U receptor 2 (hek293) was “Not Active”.

`COc1ccc(-c2oc3ccccc3c(=O)c2O)cc1O`: the outcome in experiment [1], in [2], in experiment [3], in experiment [4], in experiment [5] and in experiment [6] was inactive. The result in [7], in experiment [8], in [9], in experiment [10] and in experiment [11] was inactive. At Neuromedin-U receptor 2 (hek293), the concentration giving a half-maximal response (EC50) entry is on record as “Not Active”.

With `O=c1c(O)c(-c2cc(Br)ccc2F)oc2ccccc12`, the outcome in experiment [1], in experiment [2], in experiment [3], in [4], in experiment [5] and in [6] was inactive. The outcome in experiment [7], in experiment [8], in experiment [9], in experiment [10] and in [11] was inactive. For the same compound, the EC50 on Neuromedin-U receptor 2 (read-out: EC50) came out at 14 µM.

With `COc1c(-c2cc(Br)ccc2F)oc2ccccc2c1=O`, the outcome in experiment [1], in experiment [2], in experiment [3], in experiment [4], in experiment [5] and in [6] was inactive. Moreover, the result in experiment [7], in experiment [8], in experiment [9], in experiment [10] and in experiment [11] was inactive. The EC50 result at Neuromedin-U receptor 2 (hek293) is “Not Active”.

Turning to `O=c1cc(-c2ccc(O)cc2)oc2ccccc12`, the result in experiment [1], in experiment [2], in [3], in experiment [4], in [5] and in experiment [6] was inactive. Further, the outcome in [7], in [8], in experiment [9], in [10] and in experiment [11] was inactive. In addition, the EC50 entry on Neuromedin-U receptor 2 (hek293) is “Not Active”.

For the compound `O=c1c(O)c(-c2ccc(Cl)cc2Cl)oc2ccccc12`, the result in experiment [1], in experiment [2], in experiment [3], in experiment [4], in experiment [5] and in experiment [6] was inactive. Besides, the result in experiment [7], in experiment [8], in experiment [9], in [10] and in experiment [11] was inactive. The concentration for a half-maximal effect (EC50) result on Neuromedin-U receptor 2 (hek293) was “Not Active”.

For `COc1cc(-c2cc(=O)c3ccccc3o2)ccc1O`, the outcome in experiment [1], in [2], in experiment [3], in [4], in [5] and in experiment [6] was inactive. In addition, the result in experiment [7], in experiment [8], in experiment [9], in experiment [10] and in experiment [11] was inactive. Further, the EC50 entry at Neuromedin-U receptor 2 (hek293) is listed as “Not Active”.

As for `O=c1c(O)c(-c2ccc(O)c(O)c2)oc2ccccc12`, the result in experiment [1], in experiment [2], in experiment [3], in [4], in [5] and in [6] was inactive. The result in experiment [7], in experiment [8], in [9], in [10] and in experiment [11] was inactive. Moreover, the half-maximal effective concentration (EC50) entry on Neuromedin-U receptor 2 (hek293) is recorded as “Not Active”.

For `CN(C)c1ccc(-c2oc3ccccc3c(=O)c2O)cc1`, the result in experiment [1], in experiment [2], in experiment [3], in [4], in experiment [5] and in [6] was inactive. The result in experiment [7], in experiment [8], in experiment [9], in experiment [10] and in experiment [11] was inactive. On Neuromedin-U receptor 2 (hek293), the EC50 entry was “Not Active”.
